RanGTP-Impb inh = inhibitors of RanGTP-importin-beta interaction, primary screen, biochemical, FRET, CFP-Ran, YFP-importin-beta, homogeneous; cell-free CFP-Ran/YFP-importin-beta FRET ratio; inhibition, % (test concentration not listed); 1.1% of 300,000 active; AID 2216;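 active = more than half of the replicate wells show a fall in the fluorescence ratio signal beyond about 16%, limit read from the data, passing the limit was not always enough; inconclusive = exactly half of the replicate wells pass the set limit; inactive = fewer than half of replicates pass the limit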;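 also: 0% = DMSO wells and 100% = Ran loaded with GDP instead of GTP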
Runt-SMMHC FRET = blocks binding of human RUNX1 Runt domain to CBFb-SMMHC | Q01196+Q13951 | Cerulean-Runt/Venus-CBFb-SMMHC FRET ratio 530/480, 1 h | inhibition, % at 20 µM | 0.74% of 220,000 active;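 active = mean inhibition across duplicate retests at 20 µM reaching about 50%, limit read from the data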;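 also: 0% = DMSO wells and 100% = wells with excess untagged CBFb-SMMHC; inhibitors lower the FRET ratio by blocking Runt binding to CBFb-SMMHC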
Target sequence (Q01196 whole entry, looked up, the tested form may be a part): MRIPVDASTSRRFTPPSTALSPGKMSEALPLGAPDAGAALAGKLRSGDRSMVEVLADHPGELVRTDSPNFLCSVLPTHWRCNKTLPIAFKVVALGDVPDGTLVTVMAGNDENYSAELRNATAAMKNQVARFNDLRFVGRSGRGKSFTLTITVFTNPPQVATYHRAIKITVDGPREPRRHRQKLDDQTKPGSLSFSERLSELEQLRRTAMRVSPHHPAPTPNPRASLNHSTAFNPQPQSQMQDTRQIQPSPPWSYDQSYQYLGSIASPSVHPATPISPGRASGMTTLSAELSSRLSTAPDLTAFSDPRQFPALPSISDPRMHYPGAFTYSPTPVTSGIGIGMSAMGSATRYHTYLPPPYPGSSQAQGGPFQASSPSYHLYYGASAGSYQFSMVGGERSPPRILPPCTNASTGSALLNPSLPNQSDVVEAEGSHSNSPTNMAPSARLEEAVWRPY
Target sequence (Q13951 whole entry, looked up, the tested form may be a part): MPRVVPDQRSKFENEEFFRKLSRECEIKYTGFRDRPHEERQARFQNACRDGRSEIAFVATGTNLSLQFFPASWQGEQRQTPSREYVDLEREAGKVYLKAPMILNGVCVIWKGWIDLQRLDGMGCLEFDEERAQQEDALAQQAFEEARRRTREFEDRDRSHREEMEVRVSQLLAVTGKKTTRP
m-calpain inh = inhibitors of pig calpain II; AID 1236; inhibition, % at 16 µM; 0.37% of 220,000 active; purified calpain II, fluorogenic peptide substrate, 30 min;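 active = inhibition above about 50%, limit read from the data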
FAS TE block = inhibitors of human fatty acid synthase thioesterase domain. P49327. recombinant FAS-TE, OMFH fluorogenic substrate, fluorescence endpoint. inhibition, % at 15 µM. 0.67% of 360,000 active;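 active = compounds whose normalised, plate-corrected inhibition of enzyme fluorescence in the single-dose primary screen is 50% or more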;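 also: 0% = DMSO with enzyme and 100% = substrate without enzyme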
Runt-CBFb FRET = blocks binding of human RUNX1 Runt domain to CBFb; Q01196+Q13951; Cerulean-Runt/Venus-CBFb FRET ratio 530/480, 1 h; inhibition, % at 20 µM; 0.46% of 220,000 active; AID 1496;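 active = inhibition over about 50% at 20 µM in the single-dose screen, limit read from the data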;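 also: 0% = DMSO wells and 100% = excess unlabeled CBFb competitor control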
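Doses: 20 µM compound in 1% DMSO | Material: Cerulean-labeled Runt domain protein | Amount: Each fluorescent fusion protein 100 nM | Schedule: Two 1 h room-temperature incubations shielded from light | Measured by: FRET fluorescence | Evaluation: Loss of energy transfer signal | Controls: Unlabeled CBFb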
* = called active by the depositor; i = inactive; u = inconclusive; x = not tested or not shown. In the library only some 2.1% were active in any assay of this set; here they are far more common.

SMILES	RanGTP-Impb inh	Runt-SMMHC FRET	m-calpain inh	FAS TE block	Runt-CBFb FRET
CCc1cc2c(C)cc(=O)oc2cc1OC(=O)C1CCCN1C(=O)OC(C)(C)C (centres undefined)	4.3	74.7*	-352.7	x	30.4
CCOc1ccc(S(=O)(=O)n2ccnc2C)cc1	-2.2	x	x	x	x
Oc1ccc(C[C@@H]2CNC(=S)N2CCCCC2CCCCC2)cc1	0.3	-0.3	51.0*	8.7	0.1
Cc1nc(-c2ccccc2)sc1C(=O)CSc1ccc(Cl)cc1	0.1	0.0	63.6*	19.4	-0.6
O=C(/C=C/c1c[nH]c2ccccc12)c1ccccc1	55.2*	-2.2	16.4	-3.3	14.0
CCOC(=O)C1CCCN(C(=O)Cn2cnc3c2c(=O)n(C)c(=O)n3C)C1 (centres undefined)	-4.5	2.8	-19.5	-1.8	-0.2
O=C1CC(c2ccco2)Sc2ccccc2N1 (centres undefined)	2.0	x	x	-6.7	x
c1ccc(Oc2ccc(-c3ccnc4ncnn34)cc2)cc1	-0.1	-5.0	67.9*	-2.6	-2.3
Cc1nc2nc(-c3cccs3)cn2nc1C	57.0*	-105.1	i	-1.4	-4.2
Cc1ccc(N2C(=O)N3[C@H](c4ccc(F)cc4)[C@@H]4C(=O)N(C5CCCCC5)C(=O)[C@@H]4[C@]3(Cc3ccccc3)C2=O)cc1	6.6	x	x	44.8	x
Cc1cc(C)c(N=Cc2c(O)c3ccccc3oc2=O)c(C)c1	0.6	x	x	3.2	x
C(=N\Nc1nc2ccccc2[nH]1)/c1ccccn1	2.7	2.0	-92.0	-8.3	-1.4
COc1ccc2nc(N3CCCCC3)c(C#N)cc2c1	30.6*	41.0	-342.1	-2.8	74.4*
CCN(CC)S(=O)(=O)c1ccc2c(c1)N(CC(=O)N1CCCC1)C(=O)CO2	-7.2	x	x	-7.5	x
Cc1cc(C)cc(NC(=O)/C(C#N)=C/c2cn(CC(=O)NCc3ccco3)c3ccccc23)c1	82.4*	-58.0	-10.4	-0.9	-43.3
CC(C)Cn1c(N)c(C(=O)CSc2ncn[nH]2)c(=O)n(C)c1=O	x	x	x	-6.6	x
CCOC(=O)C1(Cc2cccc(OC)c2)CCN(Cc2cccc(OC)c2OC)CC1	12.3	2.7	6.3	-0.9	0.4
Cc1cccc(NC(=O)c2ccc(Cn3cc(C(F)(F)F)ccc3=O)cc2)c1	48.1*	0.9	13.7	2.9	-4.4
Cc1ccc([N+](=O)[O-])cc1NC(=O)c1ccc(CSc2ccccc2)cc1	2.2	3.4	25.2	22.7	1.3
CN(CCC#N)c1ccc(/C=C(\C#N)c2ccccn2)cc1	-27.2	79.2*	20.0	1.7	3.5
C/C(Cc1ccccc1)=N\NC(=O)CNC(=O)COc1ccccc1	0.7	-0.9	-17.4	-5.2	1.5
CC(=O)Cn1cnc2c(sc3nc(C)cc(C)c32)c1=O	-1.8	-1.8	7.7	-4.0	0.9
COc1ccccc1-n1c(N)c(C(=O)NCC2CCCO2)c2nc3ccccc3nc21 (centres undefined)	57.3*	2.2	-417.5	-2.6	-5.7
COc1ccc(F)cc1S(=O)(=O)n1nc(C)cc1C	-0.2	x	x	-4.2	x
O=C(COc1c(Br)cc(Br)cc1Br)N/N=C/c1ccco1	x	x	x	2.1	x
SMILES	RanGTP-Impb inh	Runt-SMMHC FRET	m-calpain inh	FAS TE block	Runt-CBFb FRET
CC(=O)Nc1ccc(S(=O)(=O)Nc2cccc(-c3cn4cccnc4n3)c2)cc1	-1.7	-2.2	i	-3.1	-1.7
COC1CCCN(Cc2c(C(=O)N3CCN(C4CCCCC4)CC3)nc3ccccn23)C1 (centres undefined)	103.8*	x	x	-5.1	x
CC(=O)Nc1ccccc1C(=O)C(=O)Nc1ccc(C(=O)NCC2CCCO2)cc1 (centres undefined)	-2.6	-0.1	10.7	-5.3	-1.3
N#Cc1c(-c2ccc(Cl)cc2)c2c([nH]c1=O)-c1ccccc1OC2	67.9*	81.5*	-332.9	2.3	88.8*
COc1ccc(NC(=O)CSc2nc3ccccc3nc2N2CCCC2)c(OC)c1	2.3	x	x	20.1	x
COCCCNC(=O)c1c(N)n(/N=C/c2ccccn2)c2nc3ccccc3nc12	5.4	0.6	x	0.3	-0.7
COc1ccc(/C=N/NC(=S)Nc2cc(S(=O)(=O)N3CCOCC3)ccc2N2CCOCC2)cc1O	-1.5	-0.6	-1.7	12.9	0.0
CCOc1ccc2ccccc2c1C1NC(=O)N(C)C(C)=C1C(=O)OCCOC (centres undefined)	95.8*	x	x	-3.5	x
C/C(=N\NC(=O)c1nnn(-c2nonc2N)c1-c1ccc2c(c1)OCO2)c1ccc(C)cc1	9.5	x	x	-6.2	x
COc1cccc(-c2ncc3ccccc3c2COC(=O)c2cccc(Br)c2)c1	x	x	x	21.9	x
Cc1ncsc1CCOC(=O)C12CC3CC(CC(C3)C1)C2	1.3	1.6	66.7*	8.3	-0.7
CC(=O)Nc1ccccc1C(=O)C(=O)Nc1cccc(C(=O)NCC2CCCO2)c1 (centres undefined)	6.9	-5.0	93.0*	-1.3	-1.5
CC1CCCCC12NC(=O)N(CC(=O)OCC(=O)c1ccc(OC(F)F)cc1OC(F)F)C2=O (centres undefined)	0.6	x	x	7.2	x
CC1=CC2=NC(=O)/C(=C\c3cccn3CCOc3cccc(C)c3)C(=N)N2O1	-0.1	-125.4	22.1	27.7	-27.5
Cc1ccc(CNC(=O)CCCCCNc2nc(=S)[nH]c3ccccc23)cc1	3.6	-2.7	61.1*	x	-2.5
Cc1ccc(C23CC4CC(CC(CC(=O)N5CCOCC5)(C4)C2)C3)cc1	24.7*	-15.3	20.4	5.1	-3.9
COC(=O)c1ccc(C2C(C#N)=C(N)Oc3cc(N)ccc32)cc1 (centres undefined)	-8.8	x	x	3.6	x
CC1=C(C(=O)OCC2CCCO2)C(c2cccc(C(F)(F)F)c2)C2=C(CC(c3ccco3)CC2=O)N1 (centres undefined)	5.2	31.8	-221.9	28.9	17.9
CCOC(=O)C1CCCN(C(=O)Cn2sc3nc(C)cc(C)c3c2=O)C1 (centres undefined)	-0.4	59.4*	-9.2	-7.2	-15.0
CC(C)(C)NC(=O)C[C@H]1C[C@H](C(=O)N2CCOCC2)[C@@]2(CCC3CCCC3)c3[nH]c4cc(-c5ccco5)ccc4c3CCN2C1=O	x	x	x	57.5*	x
C=CCn1c(NC(=O)c2ccccc2Cl)c(C#N)c2nc3ccccc3nc21	123.5*	85.5*	-143.4	16.8	25.6
Cc1ccc(C(=O)NCCC(=O)NCc2ccco2)cc1	-4.2	x	x	-5.5	x
O=S(=O)(Cc1ccc(Cl)cc1)N1CCN(Cc2ccc3c(c2)OCO3)CC1	5.5	-0.8	-21.0	1.9	-0.1
CCCNC(=O)N1C2=NC(C(=O)OC)=C(C(=O)OC)[C@@H]3N(Cc4ccccc4)c4ccccc4[C@]23C[C@H]1CO	-3.4	x	x	80.4*	x
CC(=O)c1ccc(NC(=O)CN2CCCC2)cc1	-1.9	x	x	-1.9	x
COc1cccc2cc(C(=O)NNC(=O)c3ccc(Br)cc3)c(=O)oc12	4.9	-1.1	43.2	-3.1	2.0
COc1ccc(CCn2c(N)c(C#N)c3nc4ccccc4nc32)cc1OC	7.3	31.3	-89.1	-6.4	18.4
COc1ccc2[nH]cc(/C=C/C(=O)c3ccccc3)c2c1	25.5*	2.6	-1.3	-2.6	-6.7

High-throughput results deposited in PubChem BioAssay by several laboratories.
